According to ChEMBL document CHEMBL1151954, “Photinides A-F, cytotoxic benzofuranone-derived gamma-lactones from the plant endophytic fungus Pestalotiopsis photiniae” (2009):
Activity calls are given as the source filed them. The rule behind the calls is not given here.

Tests used:
MDA-MB-231 = assay: Cytotoxicity against human MDA-MB-231 cells at 10 ug/ml after 4 hrs by MTT assay; format: functional
Outline: (§1)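 MTT assay in 96-well plates, 10^4 cells per well, attached overnight. Cells were exposed to compound diluted in medium from 10 mg/mL DMSO stocks (vehicle control 0.2% DMSO) at 37 °C, 5% CO2, for 4 h, then changed to fresh DMEM. MTT (0.5 mg/mL) was added for 3 h at 37 °C in the dark. Formazan was dissolved in DMSO and read at 540 nm; results given as inhibitory rate.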

HeLa = assay: Cytotoxicity against human HeLa cells at 10 ug/ml after 4 hrs by MTT assay; format: functional, cell-based; outline: as §1

C[C@@H]1CC(=O)O[C@H]1/C(CO)=C1/Oc2cccc(O)c2C1=O [PHOTINIDE D]
Activity (MDA-MB-231): 24.4% | Activity (HeLa): inactive

COc1cccc2c1C(=O)/C(=C(/CO)[C@@H]1OC(=O)C[C@H]1C)O2 [PHOTINIDE B]
Activity (MDA-MB-231): 24.2% | Activity (HeLa): inactive

COc1cccc2c1C(=O)/C(=C(\CO)[C@@H]1OC(=O)C[C@H]1C)O2 [PHOTINIDE A]
Activity (MDA-MB-231): 24.4% | Activity (HeLa): inactive

C[C@@H]1CC(=O)O[C@H]1/C(CO)=C1\Oc2cccc(O)c2C1=O [PHOTINIDE C]
Activity (MDA-MB-231): 23.1% | Activity (HeLa): inactive

COc1cccc2c1C(=O)[C@@]1(O2)O[C@]1(CO)[C@@H]1OC(=O)C[C@H]1C
Activity (MDA-MB-231): Active | Activity (HeLa): inactive

COc1cccc2c1C(=O)[C@]1(O2)O[C@@]1(CO)[C@@H]1OC(=O)C[C@H]1C
Activity (MDA-MB-231): 24.6% | Activity (HeLa): inactive
